Measurements as given in ChEMBL document CHEMBL4354826, “Structure-Based Discovery of SD-36 as a Potent, Selective, and Efficacious PROTAC Degrader of STAT3 Protein” (J Med Chem, 2019).
Calls of active or inactive are those of the source. The rule behind the calls is not given here.

Columns and labels:
[1] = target: T1, Signal transducer and activator of transcription 3 (Homo sapiens, UniProt P40763); test: Binding affinity to recombinant human His/SUMO-tagged STAT3 (127 to 688 residues) expressed in Escherichia coli Rosetta (DE3) incubated for 1 hr by fluorescence polarization assay
T1 sequence (P40763 whole entry, the tested form may be a part): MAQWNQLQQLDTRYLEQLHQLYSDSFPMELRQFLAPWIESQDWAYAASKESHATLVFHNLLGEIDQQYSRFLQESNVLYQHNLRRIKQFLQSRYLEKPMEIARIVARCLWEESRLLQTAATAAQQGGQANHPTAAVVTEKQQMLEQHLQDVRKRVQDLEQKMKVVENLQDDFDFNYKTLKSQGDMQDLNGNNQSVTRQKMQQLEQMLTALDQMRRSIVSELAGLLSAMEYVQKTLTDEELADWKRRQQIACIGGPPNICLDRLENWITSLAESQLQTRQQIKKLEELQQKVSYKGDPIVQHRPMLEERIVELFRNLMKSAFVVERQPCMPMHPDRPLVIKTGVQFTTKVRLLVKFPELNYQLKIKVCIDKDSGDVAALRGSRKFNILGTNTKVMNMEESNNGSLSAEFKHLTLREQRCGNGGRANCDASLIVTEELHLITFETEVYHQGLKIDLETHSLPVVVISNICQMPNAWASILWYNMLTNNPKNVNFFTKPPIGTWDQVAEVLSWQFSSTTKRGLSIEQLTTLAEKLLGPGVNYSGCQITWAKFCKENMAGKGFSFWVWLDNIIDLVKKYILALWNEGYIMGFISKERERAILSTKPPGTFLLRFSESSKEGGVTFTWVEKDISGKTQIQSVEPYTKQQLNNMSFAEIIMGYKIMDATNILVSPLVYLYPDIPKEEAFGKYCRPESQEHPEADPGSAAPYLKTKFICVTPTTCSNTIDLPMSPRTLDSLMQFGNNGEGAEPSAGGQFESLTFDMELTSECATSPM

[2] = target: T2, Protein cereblon/Signal transducer and activator of transcription 3 (Homo sapiens, UniProt P40763+Q96SW2); test: Protac activity at CRBN/STAT3 in human MOLM16 cells assessed as degradation of STAT3 incubated for 4 hrs by Western blot analysis; format: cell-based
Method in brief: (§1)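 Molm-16 cells treated 4 h with serially diluted compound. Lysates immunoblotted (SDS–PAGE, PVDF, 5% blocker/TBST, chemiluminescence) for total STAT3 and pSTAT3 Y705. DC50 taken as the concentration reducing total STAT3 by 50%.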

[3] = Antiproliferative activity against human MOLM16 cells assessed as reduction in cell viability incubated for 4 days by cell-titer glo luminescent assay; format: functional, cell-based; conditions: MOLM16, 96 h
Method in brief: (§2)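 Viability assay: cells incubated with serially diluted compounds for 4 days, viability read by CellTiter-Glo luminescence; IC50 from concentration–response.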

[4] = target: T1, Signal transducer and activator of transcription 3; test: Potency index, ratio of Ki of CJ-887 to Ki of compound for binding affinity to recombinant human His/SUMO-tagged STAT3 (127 to 688 residues) expressed in Escherichia coli Rosetta (DE3) incubated for 1 hr by fluorescence polarization assay
[5] = target: T2, Protein cereblon/Signal transducer and activator of transcription 3; test: Protac activity at CRBN/STAT3 in human MOLM16 cells assessed as degradation of phosphorylated STAT3 Y705 upto 10 uM incubated for 4 hrs by Western blot analysis; format: cell-based; method in brief: as §1
Target sequence in this assay (P40763 2-770 limits assumed): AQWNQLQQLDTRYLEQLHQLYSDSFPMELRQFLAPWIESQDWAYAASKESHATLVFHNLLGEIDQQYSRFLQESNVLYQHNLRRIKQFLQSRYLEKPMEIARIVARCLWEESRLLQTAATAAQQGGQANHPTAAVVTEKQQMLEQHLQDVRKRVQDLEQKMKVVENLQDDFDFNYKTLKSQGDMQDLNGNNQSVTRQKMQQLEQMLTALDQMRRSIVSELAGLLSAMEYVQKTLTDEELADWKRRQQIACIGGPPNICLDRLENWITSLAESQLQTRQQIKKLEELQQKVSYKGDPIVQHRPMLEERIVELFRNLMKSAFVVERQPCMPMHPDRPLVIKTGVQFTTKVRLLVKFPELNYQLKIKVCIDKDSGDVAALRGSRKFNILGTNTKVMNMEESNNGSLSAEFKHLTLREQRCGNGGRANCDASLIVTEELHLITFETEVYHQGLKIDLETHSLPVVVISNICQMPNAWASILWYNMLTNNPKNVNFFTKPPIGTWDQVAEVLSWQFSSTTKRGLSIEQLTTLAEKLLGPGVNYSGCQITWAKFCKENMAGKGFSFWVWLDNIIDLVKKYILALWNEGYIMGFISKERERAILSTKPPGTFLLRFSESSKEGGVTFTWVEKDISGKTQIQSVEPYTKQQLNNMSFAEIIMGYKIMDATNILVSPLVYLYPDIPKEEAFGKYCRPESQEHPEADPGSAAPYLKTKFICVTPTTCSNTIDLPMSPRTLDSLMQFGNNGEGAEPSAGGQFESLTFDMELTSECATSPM
Target sequence in this assay (Q96SW2 whole entry partner): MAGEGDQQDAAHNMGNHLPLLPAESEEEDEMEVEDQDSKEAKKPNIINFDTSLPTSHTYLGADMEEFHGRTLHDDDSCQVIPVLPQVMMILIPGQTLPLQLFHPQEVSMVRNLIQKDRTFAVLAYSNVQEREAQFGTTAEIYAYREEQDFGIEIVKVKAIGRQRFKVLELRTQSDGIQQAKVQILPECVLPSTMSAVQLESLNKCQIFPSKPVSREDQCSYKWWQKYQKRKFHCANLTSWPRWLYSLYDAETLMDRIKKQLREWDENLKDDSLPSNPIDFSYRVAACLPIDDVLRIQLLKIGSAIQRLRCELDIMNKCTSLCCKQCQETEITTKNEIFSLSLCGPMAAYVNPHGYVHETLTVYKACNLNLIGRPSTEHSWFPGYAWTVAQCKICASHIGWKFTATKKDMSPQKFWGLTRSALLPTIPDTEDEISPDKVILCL

[6] = target: T2, Protein cereblon/Signal transducer and activator of transcription 3; test: Protac activity at CRBN/STAT3 in human MOLM16 cells assessed as degradation of STAT3 up to 10 uM incubated for 4 hrs by Western blot analysis; format: cell-based; method in brief: as §1
Target sequence in this assay (P40763 2-770 limits assumed): as the sequence (P40763 2-770 limits assumed) above
Target sequence in this assay (Q96SW2 whole entry partner): as the sequence (Q96SW2 whole entry partner) above

[7] = target: T2, Protein cereblon/Signal transducer and activator of transcription 3; test: Protac activity at CRBN/STAT3 in human MOLM16 cells assessed as degradation of phosphorylated STAT3 Y705 at 1 uM incubated for 4 hrs by Western blot analysis; format: cell-based; method in brief: as §1
Target sequence in this assay (P40763 2-770 limits assumed): as the sequence (P40763 2-770 limits assumed) above
Target sequence in this assay (Q96SW2 whole entry partner): as the sequence (Q96SW2 whole entry partner) above

[8] = target: T2, Protein cereblon/Signal transducer and activator of transcription 3; test: Protac activity at CRBN/STAT3 in human MOLM16 cells assessed as degradation of STAT3 at 1 uM incubated for 4 hrs by Western blot analysis; format: cell-based; method in brief: as §1
Target sequence in this assay (P40763 2-770 limits assumed): as the sequence (P40763 2-770 limits assumed) above
Target sequence in this assay (Q96SW2 whole entry partner): as the sequence (Q96SW2 whole entry partner) above

SU-DHL-1 = test: Antiproliferative activity against human SUDHL1 cells assessed as reduction in cell viability incubated for 4 days by cell-titer glo luminescent assay; format: functional, cell-based; conditions: SU-DHL-1, 96 h; method in brief: as §2
[9] = target: T2, Protein cereblon/Signal transducer and activator of transcription 3; test: Protac activity at CRBN/STAT3 in human SUDHL1 cells assessed as degradation of STAT3 incubated for 16 hrs by Western blot analysis; format: cell-based
Target sequence in this assay (P40763 whole entry): as the sequence (P40763 whole entry, the tested form may be a part) above
Target sequence in this assay (Q96SW2 whole entry): as the sequence (Q96SW2 whole entry partner) above

| Structure (SMILES) | DC50 [2] [nM] | IC50 [3] [nM] | further results |
| --- | --- | --- | --- |
| CN1CC[C@H]2CC[C@@H](C(=O)N[C@@H](CCC(N)=O)C(=O)NCc3ccccc3)N2C(=O)[C@@H](NC(=O)c2cc3cc(C(F)(F)P(=O)(O)O)ccc3[nH]2)C1 |  |  | Ki [1]: 14 nM |
| NC(=O)CC[C@H](NC(=O)[C@@H]1CC[C@@H]2CCN(C(=O)CCCn3cc(C#Cc4cccc5c4CN(C4CCC(=O)NC4=O)C5=O)cn3)C[C@H](NC(=O)c3cc4cc(C(F)(F)P(=O)(O)O)ccc4[nH]3)C(=O)N21)C(=O)NC(c1ccccc1)c1ccccc1 (stereo partly drawn) | 250 | 232 |  |
| NC(=O)CC[C@H](NC(=O)[C@@H]1CC[C@@H]2CCN(C(=O)CCCCCC#Cc3ccc4c(c3)C(=O)N(C3CCC(=O)NC3=O)C4)C[C@H](NC(=O)c3cc4cc(C(F)(F)P(=O)(O)O)ccc4[nH]3)C(=O)N21)C(=O)NC(c1ccccc1)c1ccccc1 (stereo partly drawn) | 360 | 711 |  |
| CC(=O)N1CC[C@H]2CC[C@@H](C(=O)N[C@@H](CCC(N)=O)C(=O)NC(c3ccccc3)c3ccccc3)N2C(=O)[C@@H](NC(=O)c2cc3cc(OP(=O)(O)O)ccc3[nH]2)C1 |  |  | Ki [1]: 33 nM |
| CC(=O)N1CC[C@H]2CC[C@@H](C(=O)N[C@@H](CCC(N)=O)C(=O)NC(c3ccccc3)c3ccccc3)N2C(=O)[C@@H](NC(=O)/C=C(\C)c2ccc(C(F)(F)P(=O)(O)O)cc2)C1 |  |  | Ki [1]: 164 nM |
| CN1CC[C@H]2CC[C@@H](C(=O)N[C@@H](CCC(N)=O)C(=O)NC(c3ccccc3)c3ccccc3)N2C(=O)[C@@H](NC(=O)c2cc3cc(C(F)(F)P(=O)(O)O)ccc3[nH]2)C1 |  |  | Ki [1]: 12 nM |
| NC(=O)CC[C@H](NC(=O)[C@@H]1CC[C@@H]2CCCC[C@H](NC(=O)c3cc4cc(OP(=O)(O)O)ccc4[nH]3)C(=O)N21)C(=O)NCc1ccccc1 |  |  | Ratio Ki [4]: 2; Ki [1]: 25 nM |
| NC(=O)CC[C@H](NC(=O)[C@@H]1CC[C@@H]2CCN(C(=O)CCCCCC#Cc3cccc4c3CN(C3CCC(=O)NC3=O)C4=O)C[C@H](NC(=O)c3cc4cc(OP(=O)(O)O)ccc4[nH]3)C(=O)N21)C(=O)NC(c1ccccc1)c1ccccc1 (stereo partly drawn) | > 10000 | > 2000 | Activity [5]: inactive; Activity [6]: inactive |
| NC(=O)CC[C@H](NC(=O)[C@@H]1CC[C@@H]2CCN(C(=O)CCCCCCCc3cccc4c3CN(C3CCC(=O)NC3=O)C4=O)C[C@H](NC(=O)c3cc4cc(C(F)(F)P(=O)(O)O)ccc4[nH]3)C(=O)N21)C(=O)NC(c1ccccc1)c1ccccc1 (stereo partly drawn) | 160 | 63 |  |
| NC(=O)CC[C@H](NC(=O)[C@@H]1CC[C@@H]2CCN(C(=O)CCCCCC#Cc3ccc4c(c3)CN(C3CCC(=O)NC3=O)C4=O)C[C@H](NC(=O)c3cc4cc(C(F)(F)P(=O)(O)O)ccc4[nH]3)C(=O)N21)C(=O)NC(c1ccccc1)c1ccccc1 (stereo partly drawn) | 410 | 104 |  |
| CC(=O)N1CC[C@H]2CC[C@@H](C(=O)N[C@@H](CCC(N)=O)C(=O)NC(c3ccccc3)c3ccccc3)N2C(=O)[C@@H](NC(=O)c2cc3cc(CP(=O)(O)O)ccc3[nH]2)C1 |  |  | Ki [1]: 584 nM |
| NC(=O)CC[C@H](NC(=O)[C@@H]1CC[C@@H]2CCN(C(=O)N3CCC(CCC#Cc4cccc5c4CN(C4CCC(=O)NC4=O)C5=O)CC3)C[C@H](NC(=O)c3cc4cc(C(F)(F)P(=O)(O)O)ccc4[nH]3)C(=O)N21)C(=O)NC(c1ccccc1)c1ccccc1 (stereo partly drawn) | 180 | 99 |  |
| NC(=O)CC[C@H](NC(=O)[C@@H]1CC[C@@H]2CCN(C(=O)CCCC#Cc3cccc4c3CN(C3CCC(=O)NC3=O)C4=O)C[C@H](NC(=O)c3cc4cc(C(F)(F)P(=O)(O)O)ccc4[nH]3)C(=O)N21)C(=O)NC(c1ccccc1)c1ccccc1 (stereo partly drawn) | 2630 | 950 | Activity [7]: inactive; Activity [8]: inactive; Activity [2]: Dose-dependent effect |
| NC(=O)CC[C@H](NC(=O)[C@@H]1CC[C@@H]2CCN(C(=O)CCCCCCNc3cccc4c3CN(C3CCC(=O)NC3=O)C4=O)C[C@H](NC(=O)c3cc4cc(C(F)(F)P(=O)(O)O)ccc4[nH]3)C(=O)N21)C(=O)NC(c1ccccc1)c1ccccc1 (stereo partly drawn) | 90 | 59 |  |
| CC(=O)N1CC[C@H]2CC[C@@H](C(=O)N[C@@H](CCC(N)=O)C(=O)NCc3ccccc3)N2C(=O)[C@@H](NC(=O)c2cc3cc(C(F)(F)P(=O)(O)O)ccc3[nH]2)C1 |  |  | Ki [1]: 14 nM |
| NC(=O)CC[C@H](NC(=O)[C@@H]1CC[C@@H]2CCN(C(=O)CCCCCC#Cc3cccc4c3CN(C3CCC(=O)NC3=O)C4=O)C[C@H](NC(=O)c3cc4cc(C(F)(F)P(=O)(O)O)ccc4[nH]3)C(=O)N21)C(=O)NCc1ccccc1 (stereo partly drawn) | 220 | 210 | IC50 (SU-DHL-1): 3240 nM; DC50 [9]: 55 nM |
| NC(=O)CC[C@H](NC(=O)[C@@H]1CC[C@@H]2CCN(C(=O)CCN3CCC(C#Cc4cccc5c4CN(C4CCC(=O)NC4=O)C5=O)CC3)C[C@H](NC(=O)c3cc4cc(C(F)(F)P(=O)(O)O)ccc4[nH]3)C(=O)N21)C(=O)NC(c1ccccc1)c1ccccc1 (stereo partly drawn) | 2470 | 360 |  |
| NC(=O)CC[C@H](NC(=O)[C@@H]1CC[C@@H]2CCN(C(=O)CCCCCC#Cc3cccc4c3CN(C3CCC(=O)NC3=O)C4=O)C[C@H](NC(=O)c3cc4cc(CP(=O)(O)O)ccc4[nH]3)C(=O)N21)C(=O)NC(c1ccccc1)c1ccccc1 (stereo partly drawn) | > 10000 | > 2000 | Activity [5]: inactive; Activity [6]: inactive |
| NC(=O)CC[C@H](NC(=O)[C@@H]1CC[C@@H]2CCN(CCCCCCC#Cc3cccc4c3CN(C3CCC(=O)NC3=O)C4=O)C[C@H](NC(=O)c3cc4cc(C(F)(F)P(=O)(O)O)ccc4[nH]3)C(=O)N21)C(=O)NC(c1ccccc1)c1ccccc1 (stereo partly drawn) | 650 | 147 | IC50 (SU-DHL-1): > 10000 nM; DC50 [9]: 919 nM |
| NC(=O)CC[C@H](NC(=O)[C@@H]1CC[C@@H]2CCN(C(=O)OCCCCC#Cc3cccc4c3CN(C3CCC(=O)NC3=O)C4=O)C[C@H](NC(=O)c3cc4cc(C(F)(F)P(=O)(O)O)ccc4[nH]3)C(=O)N21)C(=O)NC(c1ccccc1)c1ccccc1 (stereo partly drawn) | 240 | 128 | IC50 (SU-DHL-1): 2370 nM; DC50 [9]: 49 nM |
| NC(=O)CC[C@H](NC(=O)[C@@H]1CC[C@@H]2CCN(C(=O)CCCCCCCCC#Cc3cccc4c3CN(C3CCC(=O)NC3=O)C4=O)C[C@H](NC(=O)c3cc4cc(C(F)(F)P(=O)(O)O)ccc4[nH]3)C(=O)N21)C(=O)NC(c1ccccc1)c1ccccc1 (stereo partly drawn) | 150 | 42 |  |
| NC(=O)CC[C@H](NC(=O)[C@@H]1CC[C@@H]2CCN(C(=O)CC(=O)N3CCC(C#Cc4cccc5c4CN(C4CCC(=O)NC4=O)C5=O)CC3)C[C@H](NC(=O)c3cc4cc(C(F)(F)P(=O)(O)O)ccc4[nH]3)C(=O)N21)C(=O)NC(c1ccccc1)c1ccccc1 (stereo partly drawn) | 380 | 67 |  |
| NC(=O)CC[C@H](NC(=O)[C@@H]1CC[C@@H]2CCN(C(=O)CCCCCCC#Cc3cccc4c3CN(C3CCC(=O)NC3=O)C4=O)C[C@H](NC(=O)c3cc4cc(C(F)(F)P(=O)(O)O)ccc4[nH]3)C(=O)N21)C(=O)NC(c1ccccc1)c1ccccc1 (stereo partly drawn) | 90 | 25 |  |
| NC(=O)CC[C@H](NC(=O)[C@@H]1CC[C@@H]2CCCC[C@H](NC(=O)c3cc4cc(C(F)(F)P(=O)(O)O)ccc4[nH]3)C(=O)N21)C(=O)NCc1ccccc1 |  |  | Ratio Ki [4]: 7; Ki [1]: 7 nM |
| NC(=O)CC[C@H](NC(=O)[C@@H]1CC[C@@H]2CCN(C(=O)c3cnn(CCCC#Cc4cccc5c4CN(C4CCC(=O)NC4=O)C5=O)c3)C[C@H](NC(=O)c3cc4cc(C(F)(F)P(=O)(O)O)ccc4[nH]3)C(=O)N21)C(=O)NC(c1ccccc1)c1ccccc1 (stereo partly drawn) | 180 | 241 |  |
| NC(=O)CC[C@H](NC(=O)[C@@H]1CC[C@@H]2CCN(C(=O)CCCCC#Cc3cccc4c3CN(C3CCC(=O)NC3=O)C4=O)C[C@H](NC(=O)c3cc4cc(C(F)(F)P(=O)(O)O)ccc4[nH]3)C(=O)N21)C(=O)NC(c1ccccc1)c1ccccc1 (stereo partly drawn) | 260 | 78 |  |
| CNC(=O)[C@H](CCC(N)=O)NC(=O)[C@@H]1CC[C@@H]2CCN(C(=O)CCCCCC#Cc3cccc4c3CN(C3CCC(=O)NC3=O)C4=O)C[C@H](NC(=O)c3cc4cc(C(F)(F)P(=O)(O)O)ccc4[nH]3)C(=O)N21 (stereo partly drawn) | 640 | 226 | IC50 (SU-DHL-1): > 10000 nM; DC50 [9]: 890 nM |
